Measurements from ChEMBL document CHEMBL4400542, “Epidermal Growth Factor Receptor-Targeted Multifunctional Photosensitizers for Bladder Cancer Imaging and Photodynamic Therapy” (J Med Chem, 2019).

How the values were obtained:
Details in all cases: in vivo; call rule not given here
[1] = Drug uptake in human UM-UC-3 cells xenografted in SCID mouse at 50 uCi, iv administered at 24 hrs post imaging and measured at 24 to 72 post injection by PET imaging analysis; assay type: ADME, organism-based, UMUC3
In short: (§1)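 SCID mice (3/group) with UMUC3 tumors first given 18F-FDG (50 µCi) and imaged at 110 min. At 24 h later, 124I-labelled agent given i.v. (50, 25 or 15 µCi); microPET at 24, 48, 72 h post-injection, same bed position. Injected dose checked by well gamma counter, within ±5%.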

[2] = Drug uptake in human UM-UC-3 cells xenografted in SCID mouse at 15 uCi, iv measured at 24 to 72 post injection by PET imaging analysis; assay type: ADME, organism-based, UMUC3; in short: as §1
[3] = Drug uptake in human UM-UC-3 cells xenografted in SCID mouse at 50 uCi, iv measured at 110 min post injection by PET imaging analysis

Drug uptake [1] | Drug uptake [2] | Drug uptake [3] | SMILES
Active | Active |  | CCC1=C(C)c2cc3[nH]c(cc4nc(c5c6[nH]c(cc1n2)c(C)c6C(=O)C5)[C@@H](CCC(=O)NCc1cccc(C#Cc2cccc(Nc5ncnc6cc(OCCOC)c(OCCOC)cc56)c2)c1)[C@@H]4C)c(C)c3C(C)OCc1cccc([124I])c1 (stereo partly drawn)
 |  | Not Active | OC[C@H]1OC(O)[C@H]([18F])[C@@H](O)[C@@H]1O (stereo partly drawn) [FLUDEOXYGLUCOSE F 18]
